Measurements reported in ChEMBL document CHEMBL3745626, “Synthesis of β-boswellic acid derivatives as cytotoxic and apoptotic agents” (Bioorg Med Chem Lett, 2016).
Calls of active or inactive are those of the source. The calls are words filed in the database; no cut-off is given here.

Key:
A549 [1] = assay: Anticancer activity against human A549 cells assessed as growth inhibition at 100 uM after 24 hrs by sulforhodamine B assay; format: functional; settings: A549, 24 h
[2] = Anticancer activity against human HT1080 cells assessed as growth inhibition at 100 uM after 24 hrs by sulforhodamine B assay; format: functional; settings: HT-1080, 24 h
[3] = Anticancer activity against human PC3 cells assessed as growth inhibition at 100 uM after 24 hrs by sulforhodamine B assay; format: functional; settings: PC-3, 24 h
[4] = Anticancer activity against human HCT116 cells assessed as growth inhibition at 100 uM after 24 hrs by sulforhodamine B assay; format: functional; settings: HCT-116, 24 h
[5] = Anticancer activity against human HCT116 cells assessed as growth inhibition after 24 hrs by sulforhodamine B assay; format: functional, cell-based; settings: HCT-116, 24 h
Method in brief: (§1)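 SRB assay on human cancer cell lines over a range of concentrations; inhibitory values calculated from concentration–response data, mean ± SD of three experiments.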

[6] = Anticancer activity against human PC3 cells assessed as growth inhibition after 24 hrs by sulforhodamine B assay; format: functional, cell-based; settings: PC-3, 24 h; method in brief: as §1
A549 [7] = assay: Anticancer activity against human A549 cells assessed as growth inhibition after 24 hrs by sulforhodamine B assay; format: functional, cell-based; settings: A549, 24 h; method in brief: as §1
T47D = assay: Anticancer activity against human T47D cells assessed as growth inhibition after 24 hrs by sulforhodamine B assay; format: functional, cell-based; method in brief: as §1
[8] = Cytotoxicity against human FR2 cells assessed as growth inhibition after 24 hrs by sulforhodamine B assay; format: cell-based; settings: FR2, 24 h
HCT-116 [9] = assay: Induction of apoptosis in human HCT116 cells assessed as increase in apoptotic body formation after 48 hrs by DAPI staining based fluorescence microscopy; format: functional, cell-based
Method in brief: (§2)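 HCT-116 cells exposed to 1, 2.5 and 5 μM for 48 h, nuclei stained with DAPI and examined by fluorescence microscopy for chromatin condensation and apoptotic bodies; untreated and paclitaxel controls.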

HCT-116 [10] = assay: Induction of apoptosis in human HCT116 cells assessed as PARP cleavage at 50 nM after 48 hrs by Western blot analysis; format: functional, cell-based
HCT-116 [11] = assay: Induction of apoptosis in human HCT116 cells assessed as loss of mitochondrial membrane potential after 48 hrs by rhodamine 123 staining based confocal microscopy; format: functional, cell-based
Method in brief: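 Rhodamine-123 staining of HCT-116 cells treated at 1, 2.5 and 5 μM; mitochondrial fluorescence intensity read by laser scanning confocal microscopy; paclitaxel (50 nM) positive control; mean ± SD.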

HCT-116 [12] = assay: Induction of apoptosis in human HCT116 cells assessed as PARP cleavage at 1 to 5 uM after 48 hrs by Western blot analysis; format: functional, cell-based
Method in brief: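 HCT-116 cells incubated 48 h at 1, 2.5 and 5 μM; intact and cleaved PARP-1 detected by western blot, β-actin loading control; paclitaxel positive control.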

HCT-116 [13] = assay: Induction of apoptosis in human HCT116 cells assessed as chromatin condensation after 48 hrs by DAPI staining based fluorescence microscopy; format: functional, cell-based; method in brief: as §2
HCT-116 [14] = assay: Anticancer activity against human HCT116 cells assessed as inhibition of colony formation at 1 to 5 uM after 48 hrs by clonogenic assay; format: functional, cell-based
Method in brief: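 HCT-116 cells treated at 1, 2.5 and 5 μM, then reseeded at suitable dilution (500 cells for untreated control) in six-well plates to form colonies over 1-3 weeks; survival fraction expressed relative to untreated control; paclitaxel positive control.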

HCT-116 [15] = assay: Induction of ROS generation in human HCT116 cells after 48 hrs by 2',7'-dichlorofluorescien diacetate staining based fluorescence microscopy; format: functional, cell-based
Method in brief: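 HCT-116 cells exposed 48 h at 1 and 2.5 μM, loaded with DCFDA; DCF fluorescence measured by imaging and spectrofluorometry; H2O2 positive control.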

Compound | inhibition at 100 µM (A549 [1]) | inhibition at 100 µM [2] | inhibition at 100 µM [3] | inhibition at 100 µM [4] | other results
COC(=O)[C@@]1(C)C(=O)/C(=C/c2ccc(F)c(Br)c2)C[C@]2(C)[C@H]3CC=C4[C@@H]5[C@@H](C)[C@H](C)CC[C@]5(C)CC[C@@]4(C)[C@]3(C)CC[C@@H]12 | 47% | 43% | 40% | 27% | –
COC(=O)[C@@]1(C)C(=O)/C(=C/c2cccc([N+](=O)[O-])c2)C[C@]2(C)[C@H]3CC=C4[C@@H]5[C@@H](C)[C@H](C)CC[C@]5(C)CC[C@@]4(C)[C@]3(C)CC[C@@H]12 | 0% | 13% | 10% | 6% | –
COC(=O)[C@@]1(C)C(=O)/C(=C/c2ccccc2[N+](=O)[O-])C[C@]2(C)[C@H]3CC=C4[C@@H]5[C@@H](C)[C@H](C)CC[C@]5(C)CC[C@@]4(C)[C@]3(C)CC[C@@H]12 | 42% | 100% | 11% | 21% | –
COC(=O)[C@@]1(C)C(=O)/C(=C/c2ccc(OC(F)(F)F)cc2)C[C@]2(C)[C@H]3CC=C4[C@@H]5[C@@H](C)[C@H](C)CC[C@]5(C)CC[C@@]4(C)[C@]3(C)CC[C@@H]12 | 14% | 78% | 35% | 0% | –
COC(=O)[C@@]1(C)C(=O)/C(=C/c2cccs2)C[C@]2(C)[C@H]3CC=C4[C@@H]5[C@@H](C)[C@H](C)CC[C@]5(C)CC[C@@]4(C)[C@]3(C)CC[C@@H]12 | 42% | 37% | 19% | 40% | –
COC(=O)[C@@]1(C)C(=O)/C(=C/c2ccccc2F)C[C@]2(C)[C@H]3CC=C4[C@@H]5[C@@H](C)[C@H](C)CC[C@]5(C)CC[C@@]4(C)[C@]3(C)CC[C@@H]12 | 47% | 23% | 44% | 0% | –
COC(=O)[C@@]1(C)C(=O)/C(=C/c2ccc([N+](=O)[O-])cc2)C[C@]2(C)[C@H]3CC=C4[C@@H]5[C@@H](C)[C@H](C)CC[C@]5(C)CC[C@@]4(C)[C@]3(C)CC[C@@H]12 | 47% | 36% | 52% | 30% | –
COC(=O)[C@@]1(C)C(=O)/C(=C/c2cccc(Br)c2)C[C@]2(C)[C@H]3CC=C4[C@@H]5[C@@H](C)[C@H](C)CC[C@]5(C)CC[C@@]4(C)[C@]3(C)CC[C@@H]12 | 14% | 15% | 6% | 8% | –
COC(=O)[C@@]1(C)C(=O)/C(=C/c2c(Cl)cccc2Cl)C[C@]2(C)[C@H]3CC=C4[C@@H]5[C@@H](C)[C@H](C)CC[C@]5(C)CC[C@@]4(C)[C@]3(C)CC[C@@H]12 | 74% | 99% | 24% | 57% | –
COC(=O)[C@@]1(C)C(=O)/C(=C/c2ccc3ccccc3n2)C[C@]2(C)[C@H]3CC=C4[C@@H]5[C@@H](C)[C@H](C)CC[C@]5(C)CC[C@@]4(C)[C@]3(C)CC[C@@H]12 | 37% | 43% | 44% | 37% | –
COC(=O)[C@@]1(C)C(=O)/C(=C/c2ccco2)C[C@]2(C)[C@H]3CC=C4[C@@H]5[C@@H](C)[C@H](C)CC[C@]5(C)CC[C@@]4(C)[C@]3(C)CC[C@@H]12 | 48% | 16% | 44% | 18% | –
COC(=O)[C@@]1(C)C(=O)/C(=C/c2ccccn2)C[C@]2(C)[C@H]3CC=C4[C@@H]5[C@@H](C)[C@H](C)CC[C@]5(C)CC[C@@]4(C)[C@]3(C)CC[C@@H]12 | 100% | 95% | 100% | 100% | IC50 [5]: 7.2 µM; IC50 [6]: 24.4 µM; IC50 (A549 [7]): 26.1 µM; IC50 (T47D): 15.6 µM; IC50 [8]: 59 µM
COC(=O)[C@@]1(C)C(=O)/C(=C/c2ccc(F)cc2F)C[C@]2(C)[C@H]3CC=C4[C@@H]5[C@@H](C)[C@H](C)CC[C@]5(C)CC[C@@]4(C)[C@]3(C)CC[C@@H]12 | 33% | 0% | 20% | 32% | –
COC(=O)[C@@]1(C)C(=O)/C(=C/c2ccccc2Cl)C[C@]2(C)[C@H]3CC=C4[C@@H]5[C@@H](C)[C@H](C)CC[C@]5(C)CC[C@@]4(C)[C@]3(C)CC[C@@H]12 | 0% | 21% | 25% | 0% | –
COC(=O)[C@@]1(C)C(=O)/C(=C/c2ccc(Cl)cc2)C[C@]2(C)[C@H]3CC=C4[C@@H]5[C@@H](C)[C@H](C)CC[C@]5(C)CC[C@@]4(C)[C@]3(C)CC[C@@H]12 | 7% | 6% | 10% | 0% | –
COC(=O)[C@@]1(C)C(=O)/C(=C/c2cc(OC)cc(OC)c2)C[C@]2(C)[C@H]3CC=C4[C@@H]5[C@@H](C)[C@H](C)CC[C@]5(C)CC[C@@]4(C)[C@]3(C)CC[C@@H]12 | 55% | 17% | 41% | 21% | –
COC(=O)[C@@]1(C)C(=O)/C(=C/c2cc(C(F)(F)F)cc(C(F)(F)F)c2)C[C@]2(C)[C@H]3CC=C4[C@@H]5[C@@H](C)[C@H](C)CC[C@]5(C)CC[C@@]4(C)[C@]3(C)CC[C@@H]12 | 5% | 0% | 7% | 10% | –
CC(=O)O[C@H]1C(=O)[C@@]2(C)[C@H]([C@H](OC(=O)c3ccccc3)[C@]3(O)C[C@H](OC(=O)[C@H](O)[C@@H](NC(=O)c4ccccc4)c4ccccc4)C(C)=C1C3(C)C)[C@]1(OC(C)=O)CO[C@@H]1C[C@@H]2O | – | – | – | – | Activity (HCT-116 [9]): Active; Activity (HCT-116 [10]): Active
COC(=O)[C@@]1(C)C(=O)/C(=C/c2ccc(C)cc2)C[C@]2(C)[C@H]3CC=C4[C@@H]5[C@@H](C)[C@H](C)CC[C@]5(C)CC[C@@]4(C)[C@]3(C)CC[C@@H]12 | 28% | 26% | 11% | 20% | –
COC(=O)[C@@]1(C)C(=O)CC[C@]2(C)[C@H]3CC=C4[C@@H]5[C@@H](C)[C@H](C)CC[C@]5(C)CC[C@@]4(C)[C@]3(C)CC[C@@H]12 | 56% | 21% | 44% | 58% | –
COC(=O)[C@@]1(C)C(=O)/C(=C/c2ccncc2)C[C@]2(C)[C@H]3CC=C4[C@@H]5[C@@H](C)[C@H](C)CC[C@]5(C)CC[C@@]4(C)[C@]3(C)CC[C@@H]12 | 99% | 95% | 100% | 100% | Activity (HCT-116 [11]): Dose-dependent effect; Activity (HCT-116 [12]): Active; IC50 [5]: 1.84 µM; IC50 [6]: 1.96 µM; Activity (HCT-116 [9]): Dose-dependent effect; IC50 (A549 [7]): 2.13 µM; Activity (HCT-116 [13]): Dose-dependent effect; inhibition (HCT-116 [14]): Dose-dependent effect; IC50 (T47D): 1.26 µM; Activity (HCT-116 [15]): Dose-dependent effect; IC50 [8]: 21.4 µM
COC(=O)[C@@]1(C)C(=O)/C(=C/c2ccc(Cl)cc2Cl)C[C@]2(C)[C@H]3CC=C4[C@@H]5[C@@H](C)[C@H](C)CC[C@]5(C)CC[C@@]4(C)[C@]3(C)CC[C@@H]12 | 97% | 100% | 79% | 49% | IC50 [5]: > 100 µM; IC50 [6]: 69.5 µM; IC50 (A549 [7]): 56.1 µM; IC50 (T47D): > 100 µM; IC50 [8]: > 100 µM
